Measurements reported in paper PMC7661742 (Molecular cancer therapeutics, 2020).

Tests used:
[1] = target: CDK19 (Homo sapiens, UniProt Q9BWU1); assay: SelectScreen Kinase Profiling, CDK19; format: biochemical
How it was run: (§1)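 Kinases were run in a commercial kinase profiling service. Single-point tests used 1 μM test compound at the ATP concentration specified per kinase. IC50 curves started at 20 μM, followed by 10 subsequent […] dilution steps.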

[2] = target: CDK1 (Homo sapiens, UniProt P06493); assay: SelectScreen Kinase Profiling, CDK1; format: biochemical
How it was run: as §1

[3] = target: CDK2 (Homo sapiens, UniProt P24941); assay: SelectScreen Kinase Profiling, CDK2; format: biochemical
How it was run: as §1

[4] = target: CDK4 (Homo sapiens, UniProt P11802); assay: SelectScreen Kinase Profiling, CDK4; format: biochemical
How it was run: as §1

[5] = target: CDK6 (Homo sapiens, UniProt Q00534); assay: SelectScreen Kinase Profiling, CDK6; format: biochemical
How it was run: as §1

[6] = target: CDK7 (Homo sapiens, UniProt P50613); assay: SelectScreen Kinase Profiling, CDK7; format: biochemical
How it was run: as §1

[7] = target: CDK9 (Homo sapiens, UniProt P50750); assay: SelectScreen Kinase Profiling, CDK9; format: biochemical
How it was run: as §1

[8] = system: granzyme B-positive murine spleen-derived NK cells; assay: Modulation of granzyme B in mouse splenocytes; format: cell-based; details: murine spleen-derived NK cells activated with IL-15 in vitro; 150 nmol/l, 44 h
How it was run: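 Cells received 2.5 ng/ml IL-15, 150 nmol/l test compound, or both, for 44 h at 37°C and 5% CO2. Protein transport inhibitor was present for the last 4 h. Cells were stained for CD3ε, NK1.1 and intracellular granzyme B after fix/perm and gated viable CD3−NK1.1+GZMB+ (3–6 mice per group).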

[9] = system: perforin secretion from NK92MI cells; assay: Perforin release assay; format: cell-based, human; details: 24 h, ELISA
How it was run: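 NK92MI cells were seeded at 40.000 cells/well with test compound over a concentration range and held 24 h at 37°C, humidified, 5% CO2. IL-15 (50 ng/ml) served as positive control. Secreted perforin in supernatants was quantified by ELISA.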

[10] = system: MC-38 cells; assay: Viability assay, MC-38; format: cell-based, mouse
How it was run: (§2)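 Mouse tumour cells were plated in 96-well plates with CDK8/19 inhibitor over a concentration range, with 72 h or 120 h timing depending on the growth of each line. Cells were held at 37°C, humidified, 5% CO2. Viability was read by CellTiter-Glo luminescence or AlamarBlue, and curves were fitted by iterative sigmoidal analysis.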

[11] = system: B16-F10 cells; assay: Viability assay, B16-F10; format: cell-based, mouse
How it was run: as §2

[12] = system: EMT6 cells; assay: Viability assay, EMT6; format: cell-based, mouse
How it was run: as §2

[13] = system: primary leukemia cells from chronic lymphocytic leukemia patients; assay: CD20-mediated ADCC with rituximab on primary CLL cells; format: cell-based, human
How it was run: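 Primary CLL cells and autologous PBMCs from patients were cultured 48 h with rituximab (10 μg/ml) plus CDK8/19 inhibitor or vehicle. Leukemia-cell depletion was counted by flow cytometry against PKH26 reference microbeads and normalised to the mean of DMSO controls (n=5). The no-NK arm used CLL cells pretreated 48 h with vehicle or inhibitor, then 4 h with vehicle or rituximab. Cell death was read by flow cytometry (n=4).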

[14] = Mouse pharmacokinetics; format: in vivo; details: mice
How it was run: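 C57BL/6 mice (n=3 per group) were given test compound orally at 25 mg/kg or intravenously at 1 mg/kg. Plasma concentrations were measured by LC-MS at set time points after dosing.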

[15] = Metabolic stability; format: in vitro ADME; details: compared with Compound 2
How it was run: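 Test compound was incubated with cryopreserved hepatocytes, and compound depletion was quantified over 240 min by LC/MS/MS. In vivo hepatic clearance was predicted from depletion using the well-stirred model.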

[16] = system: STAT1^S727 phosphorylation; format: in vivo, mouse; details: daily oral dose of 10 mg/kg, for at least 6 h
[17] = system: B16-F10-luc2 melanoma; assay: In vivo efficacy, B16-F10-luc2 syngeneic melanoma model; details: 10 mg/kg daily oral
How it was run: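 Female C57BL/6N mice received 100 thousand B16-F10-luc2 cells intravenously. They were randomized by body weight on day 5, 10 mice per group, then dosed orally once daily. Tumor burden was read as average radiance by luciferase in vivo imaging, alongside survival and body weight. TGI = [1-((treated(final) – treated(Day1))/(control(final) – control(Day1)))] * 100%.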

[18] = system: MC38 tumors; assay: In vivo efficacy, MC-38 murine syngeneic colon adenocarcinoma model; design: species or system mouse; details: BI-1347 10 mg/kg daily oral; anti-PD-1 10 mg/kg i.p. twice weekly
How it was run: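 Female C57BL/6N mice were implanted subcutaneously with 100 thousand MC38 cells and randomized by body weight on day 3, 5 mice per group. The anti-PD-1 was rat IgG2a anti-mouse PD-1 (RMP1–14). Readouts were response and TGI at day 20 and complete responses at study end. Groups were compared by one-tailed, non-adjusted Mann Whitney test.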

[19] = system: EMT6 tumors; assay: In vivo efficacy, EMT6 murine mammary carcinoma model; design: species or system mouse; details: BI-1347 monotherapy

Sequence of CDK19 (Q9BWU1 whole entry): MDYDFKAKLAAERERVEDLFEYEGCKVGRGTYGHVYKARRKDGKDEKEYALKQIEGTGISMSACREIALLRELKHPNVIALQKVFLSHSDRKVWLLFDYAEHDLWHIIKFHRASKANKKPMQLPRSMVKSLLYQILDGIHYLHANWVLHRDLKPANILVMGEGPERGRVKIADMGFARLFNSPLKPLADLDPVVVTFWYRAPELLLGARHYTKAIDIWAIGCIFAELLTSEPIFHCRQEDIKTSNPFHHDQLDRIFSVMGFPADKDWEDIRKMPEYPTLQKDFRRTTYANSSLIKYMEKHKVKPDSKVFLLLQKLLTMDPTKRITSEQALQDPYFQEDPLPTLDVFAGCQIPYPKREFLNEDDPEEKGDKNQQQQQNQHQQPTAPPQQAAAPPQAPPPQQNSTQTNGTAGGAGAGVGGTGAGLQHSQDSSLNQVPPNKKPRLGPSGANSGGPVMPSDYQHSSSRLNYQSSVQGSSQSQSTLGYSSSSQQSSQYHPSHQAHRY
Sequence of CDK6 (Q00534 whole entry): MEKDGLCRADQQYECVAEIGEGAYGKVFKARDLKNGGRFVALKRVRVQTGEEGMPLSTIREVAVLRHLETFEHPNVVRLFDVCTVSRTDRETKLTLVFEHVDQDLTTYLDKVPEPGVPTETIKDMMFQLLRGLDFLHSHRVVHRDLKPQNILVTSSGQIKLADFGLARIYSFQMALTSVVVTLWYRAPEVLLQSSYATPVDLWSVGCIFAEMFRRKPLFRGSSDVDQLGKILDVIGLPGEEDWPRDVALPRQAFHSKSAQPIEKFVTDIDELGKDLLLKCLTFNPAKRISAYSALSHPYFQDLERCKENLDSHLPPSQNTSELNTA
Sequence of CDK6 (P24385 whole entry partner): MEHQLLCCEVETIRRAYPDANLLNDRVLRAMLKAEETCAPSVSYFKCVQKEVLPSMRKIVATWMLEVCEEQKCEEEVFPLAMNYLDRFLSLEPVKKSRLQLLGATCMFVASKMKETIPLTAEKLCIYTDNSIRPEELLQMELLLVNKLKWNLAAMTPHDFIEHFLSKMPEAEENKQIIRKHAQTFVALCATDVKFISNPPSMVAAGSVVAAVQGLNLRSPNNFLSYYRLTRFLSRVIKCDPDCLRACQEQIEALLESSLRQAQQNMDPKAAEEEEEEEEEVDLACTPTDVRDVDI
Sequence of CDK4 (P11802 whole entry): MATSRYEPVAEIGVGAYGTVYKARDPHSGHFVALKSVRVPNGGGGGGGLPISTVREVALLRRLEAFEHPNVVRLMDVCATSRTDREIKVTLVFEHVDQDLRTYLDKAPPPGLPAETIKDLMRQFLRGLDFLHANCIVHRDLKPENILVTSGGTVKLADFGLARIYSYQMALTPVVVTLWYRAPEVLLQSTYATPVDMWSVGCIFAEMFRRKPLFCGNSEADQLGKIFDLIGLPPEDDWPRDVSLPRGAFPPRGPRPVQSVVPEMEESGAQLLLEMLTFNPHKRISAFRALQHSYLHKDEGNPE
Sequence of CDK4 (P24385 whole entry partner): as the sequence (P24385 whole entry partner) above
Sequence of CDK1 (P06493 whole entry): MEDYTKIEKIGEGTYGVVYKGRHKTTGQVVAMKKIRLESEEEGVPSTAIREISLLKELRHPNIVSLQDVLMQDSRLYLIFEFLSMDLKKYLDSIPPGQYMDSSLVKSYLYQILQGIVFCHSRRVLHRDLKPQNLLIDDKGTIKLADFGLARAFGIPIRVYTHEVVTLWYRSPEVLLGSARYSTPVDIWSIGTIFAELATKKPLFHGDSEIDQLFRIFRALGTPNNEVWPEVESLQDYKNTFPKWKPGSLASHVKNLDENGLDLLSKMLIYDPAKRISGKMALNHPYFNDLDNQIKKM
Sequence of CDK1 (P14635 whole entry partner): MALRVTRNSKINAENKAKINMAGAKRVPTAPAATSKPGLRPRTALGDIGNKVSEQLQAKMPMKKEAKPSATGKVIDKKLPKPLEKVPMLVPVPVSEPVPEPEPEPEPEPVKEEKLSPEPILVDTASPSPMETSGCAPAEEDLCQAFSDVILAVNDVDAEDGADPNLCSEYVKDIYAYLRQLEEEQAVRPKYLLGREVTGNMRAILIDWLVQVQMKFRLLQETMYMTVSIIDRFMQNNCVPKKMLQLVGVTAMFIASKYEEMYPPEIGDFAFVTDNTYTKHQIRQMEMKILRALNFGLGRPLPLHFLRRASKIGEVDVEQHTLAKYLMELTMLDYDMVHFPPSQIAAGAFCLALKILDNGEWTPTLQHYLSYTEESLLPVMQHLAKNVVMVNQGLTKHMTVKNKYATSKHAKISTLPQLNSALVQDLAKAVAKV
Sequence of CDK7 (P50613 whole entry): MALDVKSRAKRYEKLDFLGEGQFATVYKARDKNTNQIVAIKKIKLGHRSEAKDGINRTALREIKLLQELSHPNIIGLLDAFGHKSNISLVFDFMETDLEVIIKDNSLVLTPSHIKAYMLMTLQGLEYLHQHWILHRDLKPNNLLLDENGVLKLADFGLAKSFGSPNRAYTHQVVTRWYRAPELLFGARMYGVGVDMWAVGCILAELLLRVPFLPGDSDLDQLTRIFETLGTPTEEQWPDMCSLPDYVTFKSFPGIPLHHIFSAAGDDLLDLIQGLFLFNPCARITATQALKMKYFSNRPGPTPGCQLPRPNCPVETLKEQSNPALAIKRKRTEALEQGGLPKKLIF
Sequence of CDK7 (P51946 whole entry partner): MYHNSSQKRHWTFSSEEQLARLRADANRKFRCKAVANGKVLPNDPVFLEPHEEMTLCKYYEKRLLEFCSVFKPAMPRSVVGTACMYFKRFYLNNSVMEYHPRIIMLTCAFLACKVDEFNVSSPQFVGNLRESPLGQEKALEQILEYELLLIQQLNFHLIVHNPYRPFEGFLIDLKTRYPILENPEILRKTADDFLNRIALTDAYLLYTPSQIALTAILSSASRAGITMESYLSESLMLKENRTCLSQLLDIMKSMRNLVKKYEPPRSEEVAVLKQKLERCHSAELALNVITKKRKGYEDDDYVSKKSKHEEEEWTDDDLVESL
Sequence of CDK7 (P51948 whole entry partner): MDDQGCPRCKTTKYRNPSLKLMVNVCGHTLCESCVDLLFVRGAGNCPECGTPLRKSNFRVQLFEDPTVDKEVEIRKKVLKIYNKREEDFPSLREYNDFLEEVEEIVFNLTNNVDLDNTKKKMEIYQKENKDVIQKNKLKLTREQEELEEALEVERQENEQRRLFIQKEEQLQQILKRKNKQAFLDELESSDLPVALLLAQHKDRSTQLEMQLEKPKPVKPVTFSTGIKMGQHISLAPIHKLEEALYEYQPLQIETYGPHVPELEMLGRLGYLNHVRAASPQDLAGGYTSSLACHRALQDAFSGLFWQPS
Sequence of CDK9 (P50750 whole entry): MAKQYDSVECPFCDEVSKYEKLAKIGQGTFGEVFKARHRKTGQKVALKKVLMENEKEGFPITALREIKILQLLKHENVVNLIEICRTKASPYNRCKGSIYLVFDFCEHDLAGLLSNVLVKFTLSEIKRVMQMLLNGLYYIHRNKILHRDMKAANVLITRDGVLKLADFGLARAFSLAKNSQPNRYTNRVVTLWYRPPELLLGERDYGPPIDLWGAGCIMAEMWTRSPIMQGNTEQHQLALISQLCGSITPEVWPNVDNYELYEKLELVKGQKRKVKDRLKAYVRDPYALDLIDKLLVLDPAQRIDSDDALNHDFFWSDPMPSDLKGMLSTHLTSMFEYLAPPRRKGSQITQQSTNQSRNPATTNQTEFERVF
Sequence of CDK9 (O60563 whole entry partner): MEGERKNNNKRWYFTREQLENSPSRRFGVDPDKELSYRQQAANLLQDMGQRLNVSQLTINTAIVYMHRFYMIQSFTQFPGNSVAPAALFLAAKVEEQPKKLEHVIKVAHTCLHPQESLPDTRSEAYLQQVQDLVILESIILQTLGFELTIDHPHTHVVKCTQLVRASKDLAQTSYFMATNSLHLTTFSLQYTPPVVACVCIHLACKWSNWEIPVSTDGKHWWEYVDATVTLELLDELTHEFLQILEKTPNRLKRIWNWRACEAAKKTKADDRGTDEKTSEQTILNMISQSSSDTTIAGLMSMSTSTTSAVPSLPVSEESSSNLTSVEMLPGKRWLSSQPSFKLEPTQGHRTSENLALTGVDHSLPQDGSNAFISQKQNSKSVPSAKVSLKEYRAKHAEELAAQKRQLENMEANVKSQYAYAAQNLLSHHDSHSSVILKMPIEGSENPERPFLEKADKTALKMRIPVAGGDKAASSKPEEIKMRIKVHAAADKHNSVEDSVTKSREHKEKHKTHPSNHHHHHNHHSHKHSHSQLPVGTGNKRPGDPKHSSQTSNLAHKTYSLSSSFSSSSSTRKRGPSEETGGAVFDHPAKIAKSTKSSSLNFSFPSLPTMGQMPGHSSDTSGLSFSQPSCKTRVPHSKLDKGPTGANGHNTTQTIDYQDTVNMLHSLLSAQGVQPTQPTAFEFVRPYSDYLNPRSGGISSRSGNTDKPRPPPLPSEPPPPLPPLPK

CN(C)C(=O)Cn1cc(-c2ccc(-c3cncc4ccccc34)cc2)cn1 [BI-1347]
IC50 [1]: < 1000 nM
inhibition of CDK1 [2]: no inhibition
inhibition of CDK2 [3]: no inhibition
inhibition of CDK4 [4]: no inhibition
inhibition of CDK6 [5]: no inhibition
inhibition of CDK7 [6]: no inhibition
inhibition of CDK9 [7]: no inhibition
increase of the proportion of granzyme B-positive NK cells [8]: approximately 4 fold
perforin levels in the supernatant [9]: increased perforin levels
in vitro sensitivity [10]: resistant
in vitro sensitivity [11]: resistant
in vitro sensitivity [12]: resistant
ADCC mediated depletion of primary leukemia cells by rituximab ([13]; in presence of PBMCs, 48 h): enhances
enhanced ADCC effect in absence of NK cells ([13]; purified CLL cells with rituximab, no NK cells): not observed
exposure and bioavailability (F) after p.o. dosing [14]: Excellent exposure and bioavailability
plasma concentration 24 h after dosing relative to the CDK8 IC50 ([14]; 25 mg/kg p.o.): around 100 fold
clearance ([14]; i.v. administration): 14 % QH
metabolic stability in vitro and in vivo [15]: higher metabolic stability
reduction of phosphorylation of STAT1^S727 [16]: 60%
median survival advantage compared to vehicle-treated animals [17]: 4 days
tolerability (body weight) [17]: well tolerated with minimal effect on body weight
tumor growth inhibition (TGI) ([17]; day 23): 94%
tumor growth inhibition (TGI) ([17]; day 29): 88%
mice surviving until day 42 ([17]; all control mice sacrificed by day 32): 2/10
CR [@ end of study, number of mice] [18]: 0/5
Response [@ d20, number of mice] [18]: 2/5
median survival ([19]; 5 days on / 5 days off intermittent scheduling): 26 days
median survival ([19]; daily oral 10 mg/kg, control 22 days): 22.5 days
